Reference: ChEMBL document CHEMBL1129371, “Bis tertiary amide inhibitors of the HIV-1 protease generated via protein structure-based iterative design” (J Med Chem, 1996)

Assays:
[1] = biological target: T1, Human immunodeficiency virus type 1 protease (Human immunodeficiency virus 1, UniProt Q72874); assay: Binding affinity against HIV-1 protease
[2] = system: Human immunodeficiency virus 1; assay: (§1) Effective dose against inhibition of HIV-1 protease in CEM cells; type: functional; conditions: Human immunodeficiency virus 1, CCRF-CEM; read-out: ED50 (the source's name)
How it was run: (§2)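 HIV-1-induced killing of CEM-SS cells; cell viability read by MTT tetrazolium metabolism. ED50 = concentration giving 50% inhibition of HIV-1-induced cell death. Run at Southern Research Institute.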

CCRF-CEM = assay: Antiviral activity againsy HIV-1 in CEM cells; type: functional; conditions: Homo sapiens, read-out: ED50 (the source's name); how it was run: as §2
[3] = biological target: T1, Human immunodeficiency virus type 1 protease; assay: Compound was tested for binding affinity against HIV protease
[4] = Toxic concentration at which 50% of CEM-SS cells were viable (uninfected with virus) as determined by metabolism of MTT in(uM).; type: toxicity, cell-based; conditions: human, read-out: TC50 (the source's name)
How it was run: (§3)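 Uninfected CEM-SS cells; viability read by MTT metabolism. TC50 = concentration giving 50% reduction in number of viable cells; reported in μM.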

[5] = Pharmacokinetic parameter Cmax determined after intravenous administration of 50 mg/kg to rat; type: ADME, organism-based; set-up: dose 50 mg/kg, route intravenous; conditions: in vivo
[6] = Pharmacokinetic parameter Cmax determined after oral administration of 50 mg/kg to rat; type: ADME, organism-based; set-up: dose 50 mg/kg, route oral; conditions: in vivo
[7] = Maximal concentration in monkey plasma after 25 mg/kg oral dose; type: ADME, organism-based; set-up: dose 25 mg/kg, route oral; conditions: simiiformes
[8] = Fraction of compound bio available orally in rat at dosage 50(mg/kg) by po administration; type: ADME, organism-based; conditions: in vivo
[9] = Pharmacokinetic parameter half life determined after oral administration of 15 mg/kg to dog; type: ADME, organism-based, Canis lupus familiaris; set-up: dose 15 mg/kg, route oral; conditions: in vivo
[10] = Pharmacokinetic parameter half life determined after intravenous administration of 50 mg/kg to rat; type: ADME, organism-based; set-up: dose 50 mg/kg, route intravenous; conditions: in vivo
[11] = Pharmacokinetic parameter Cmax determined after oral administration of 15 mg/kg to dog; conditions: in vivo
[12] = Pharmacokinetic parameter Cmax determined after intravenous administration of 60 mg/kg to rat; type: ADME, organism-based; set-up: dose 60 mg/kg, route intravenous; conditions: in vivo
[13] = Pharmacokinetic parameter half life determined after intravenous administration of 60 mg/kg to rat; type: ADME, organism-based; set-up: dose 60 mg/kg, route intravenous; conditions: in vivo
Rattus norvegicus [14] = assay: Fraction of compound bio available orally in rat at dosage 50(mg/kg) by po administration.; conditions: in vivo
[15] = Pharmacokinetic parameter Cmax determined after intravenous administration of 25 mg/kg to monkey; type: ADME, organism-based; set-up: dose 25 mg/kg, route intravenous; conditions: simiiformes, in vivo
[16] = Pharmacokinetic parameter Cmax determined after peroral administration of 25 mg/kg to monkey; type: ADME, organism-based; set-up: dose 25 mg/kg, route oral; conditions: simiiformes, in vivo, po
[17] = Pharmacokinetic parameter Cmax determined after peroral administration of 50 mg/kg to rat; type: ADME, organism-based; set-up: dose 50 mg/kg, route oral; conditions: in vivo, po
[18] = Fraction of compound bio available orally in dog at dosage 15(mg/kg) by po administration.; type: ADME, organism-based, Canis lupus familiaris; conditions: in vivo
[19] = Fraction of compound bio available orally in dog at dosage 30(mg/kg) by po administration.; type: ADME, organism-based, Canis lupus familiaris; conditions: in vivo
[20] = Oral bioavailability in rat (dose 50 mg/kg); type: ADME, organism-based; conditions: in vivo
[21] = Pharmacokinetic parameter half life determined after peroral administration of 25 mg/kg to monkey; type: ADME, organism-based; set-up: dose 25 mg/kg, route oral; conditions: simiiformes, in vivo, po
[22] = Pharmacokinetic parameter half life determined after intravenous administration of 15 mg/kg to dog; type: ADME, organism-based, Canis lupus familiaris; set-up: dose 15 mg/kg, route intravenous; conditions: in vivo
[23] = Pharmacokinetic parameter half life determined after intravenous administration of 25 mg/kg to monkey; type: ADME, organism-based; set-up: dose 25 mg/kg, route intravenous; conditions: simiiformes, in vivo
[24] = Pharmacokinetic parameter Cmax determined after oral administration of 30 mg/kg to dog; conditions: in vivo
[25] = Fraction of compound bio available orally in monkey at dosage 25(mg/kg) by po administration.; conditions: primates, in vivo
[26] = Pharmacokinetic parameter Cmax determined after oral administration of 30 mg/kg abd antacid (CaCO3 dosed orally 10 min prior to and 60 min postdosing) to dog; conditions: in vivo
[27] = Pharmacokinetic parameter half life determined after peroral administration of 30 mg/kg abd antacid (CaCO3 dosed orally 10 min prior to and 60 min postdosing) to dog; conditions: in vivo, po
[28] = Toxic concentration at which 50% of CEM-SS cells were viable (uninfected with virus) as determined by metabolism of MTT; type: toxicity, cell-based; conditions: human, read-out: TC50 (the source's name); how it was run: as §3
[29] = Pharmacokinetic parameter Cmax determined after peroral administration of 15 mg/kg to dog; conditions: in vivo, po
[30] = Pharmacokinetic parameter half life determined after peroral administration of 15 mg/kg to dog; conditions: in vivo, po
[31] = Pharmacokinetic parameter Cmax determined after peroral administration of 15 mg/kg to dog; type: ADME, organism-based, Canis lupus familiaris; set-up: dose 15 mg/kg, route oral; conditions: in vivo, po
[32] = Pharmacokinetic parameter Cmax determined after peroral administration of 25 mg/kg to monkey; No levels; type: ADME, organism-based; set-up: dose 25 mg/kg, route oral; conditions: simiiformes, in vivo, po
Rattus norvegicus [33] = assay: Pharmacokinetic parameter Cmax determined after oral administration of 50 mg/kg to rat; No levels; type: ADME, organism-based; set-up: dose 50 mg/kg, route oral; conditions: in vivo
CEM-SS = assay: as §1; type: functional; conditions: Homo sapiens, read-out: ED50 (the source's name); how it was run: as §2
[34] = Toxic concentration at which 50% of CEM-SS cells were viable (uninfected with virus) as determined by metabolism of MTT in(uM); type: toxicity, cell-based; conditions: human, read-out: TC50 (the source's name); how it was run: as §3

## CCC1(N(CCO)C(=O)c2ccccc2CCC(O)Cc2ccc(C)cc2C(=O)N(CCO)C(C)(C)C2CCOCC2)CCCC1 (configuration not stated)
[1]
  Ki: 35 nM
[2]
  EC50: 1110 nM

## CCN(C(=O)c1ccccc1CC(O)CCc1ccccc1C(=O)N(CCO)C1(CC)CCCC1)C(C)(C)c1ccccc1 (configuration not stated)
[1]
  Ki: 51 nM
[2]
  EC50: 1700 nM

## CCC1(N(CCO)C(=O)c2ccccc2CCC(O)Cc2ccc(C)cc2C(=O)N(CC2COC(C)(C)OC2)C(C)(C)c2ccccc2)CCCC1 (configuration not stated)
CCRF-CEM
  EC50: 590 nM
[3]
  Ki: 4 nM

## CC(C)(C)NC(=O)c1ccccc1CCC(O)Cc1ccccc1C(=O)NC(C)(C)C (configuration not stated)
[1]
  Ki: 20000 nM

## CC(C)(C)N(CCO)C(=O)c1ccccc1CCC(O)Cc1ccccc1C(=O)N(CCO)C(C)(C)C (configuration not stated)
[4]
  CC50: > 150000 nM
[2]
  EC50: 36000 nM

## Cc1ccc(CC(O)CCc2ccccc2C(=O)N(CCO)C(C)(C)c2ccccc2)c(C(=O)N(CCO)C(C)(C)c2ccccc2)c1 (configuration not stated)
[5]
  Cmax: 88900 ng/mL
[6]
  Cmax: 1200 ng/mL
[7]
  Cmax: 860 ng/mL
[8]
  bioavailability: 34%
[9]
  half-life: 2.07 h
[1]
  Ki: 18 nM
[10]
  half-life: 0.5 h
[2]
  EC50: 810 nM
[11]
  Cmax: 390 ng/mL

## CCC1(N(CCO)C(=O)c2ccccc2CCC(O)Cc2ccc(C)cc2C(=O)N(CCO)C2(c3ccccc3)CCCC2)CCCC1 (configuration not stated)
[1]
  Ki: 0.4 nM
[2]
  EC50: 790 nM

## CC(C)(C)N(CCO)C(=O)c1ccccc1CCC(O)Cc1ccccc1C(=O)N(CCO)C(C)(C)c1ccccc1 (configuration not stated)
[4]
  CC50: > 150000 nM
[1]
  Ki: 90 nM
[2]
  EC50: 3400 nM

## CCC1(N(CCO)C(=O)c2ccccc2CCC(O)Cc2ccc(C)cc2C(=O)N(CCO)C(C)(C)c2ccc(OCc3cccnc3)cc2)CCCC1 (configuration not stated)
[12]
  Cmax: 87200 ng/mL
[6]
  Cmax: 860 ng/mL
[13]
  half-life: 1 h
[1]
  Ki: 2 nM
[2]
  EC50: 650 nM
Rattus norvegicus [14]
  bioavailability: 5%

## CCC1(N(CCO)C(=O)c2ccccc2CCC(O)Cc2ccc(C)cc2C(=O)N(CCO)C(C)(C)c2ccccc2)CCCC1 (configuration not stated)
[15]
  Cmax: 18300 ng/mL
[5]
  Cmax: 88400 ng/mL
[16]
  Cmax: 1910 ng/mL
[17]
  Cmax: 2780 ng/mL
[18]
  bioavailability: 3%
[19]
  bioavailability: 33%
[20]
  bioavailability: 39%
[21]
  half-life: 1.07 h
[22]
  half-life: 0.24 h
[23]
  half-life: 1.08 h
[4]
  CC50: 103000 nM
[1]
  Ki: 8 nM
[10]
  half-life: 1.3 h
[2]
  EC50: 780 nM
[24]
  Cmax: 690 ng/mL
[25]
  bioavailability: 32%
[26]
  Cmax: 3260 ng/mL
[27]
  half-life: 0.52 h

## Cc1ccc(CC(O)CCc2ccccc2C(=O)N(CCO)C(C)(C)C)c(C(=O)N(CCO)C(C)(C)c2ccccc2)c1 (configuration not stated)
[1]
  Ki: 63 nM
[2]
  EC50: 4200 nM

## CC(C)(C)NC(=O)c1ccccc1C[C@@H](O)[C@H](Cc1ccccc1)NC(=O)[C@H](CC(N)=O)NC(=O)c1cnc2ccccc2c1
[28]
  CC50: 122000 nM
[2]
  EC50: 20 nM

## CC(C)(C)N(CCO)C(=O)c1ccccc1CCC(O)Cc1ccccc1C(=O)N(CCO)C(C)(C)c1ccc2ccccc2c1 (configuration not stated)
[1]
  Ki: 145 nM
[2]
  EC50: 7200 nM

## CCC1(N(CCO)C(=O)c2ccccc2CCC(O)Cc2ccc(C)cc2C(=O)N(CC(CO)CO)C(C)(C)c2ccccc2)CCCC1 (configuration not stated)
[5]
  Cmax: 52200 ng/mL
[6]
  Cmax: 1160 ng/mL
[16]
  Cmax: 810 ng/mL
[20]
  bioavailability: 7%
[1]
  Ki: 10 nM
[10]
  half-life: 1 h
[2]
  EC50: 950 nM
[29]
  Cmax: 1170 ng/mL
[30]
  half-life: 0.34 h

## CC(C)(C)N(CCO)C(=O)c1ccccc1CCC(O)Cc1ccccc1C(=O)N(CCO)C(C)(C)Cc1ccccc1 (configuration not stated)
[1]
  Ki: 1300 nM

## CCC1(N(CCO)C(=O)c2ccccc2CCC(O)Cc2ccc(Cl)cc2C(=O)N(CCO)C(C)(C)c2ccccc2)CCCC1 (configuration not stated)
[5]
  Cmax: 111000 ng/mL
[6]
  Cmax: 1400 ng/mL
[31]
  Cmax: 590 ng/mL
[32]
  Cmax: No levels
[20]
  bioavailability: 31%
[4]
  CC50: 97000 nM
[1]
  Ki: 2 nM
[10]
  half-life: 1.7 h
[2]
  EC50: 720 nM

## CCC1(N(CCO)C(=O)c2ccccc2CCC(O)Cc2ccc(C)cc2C(=O)N(CCO)C(C)(C)c2ccc(O)cc2)CCCC1 (configuration not stated)
[5]
  Cmax: 41300 ng/mL
Rattus norvegicus [33]
  Cmax: No levels
[20]
  bioavailability: 0%
[1]
  Ki: 6 nM
[10]
  half-life: 1.4 h
[2]
  EC50: 880 nM

## CC(C)(C)N(CCO)C(=O)c1ccccc1CC(O)CSc1ccccc1C(=O)N(CCO)C(C)(C)C (configuration not stated)
[1]
  Ki: 18000 nM

## CC(C)(C)NC(=O)[C@@H]1C[C@@H]2CCCC[C@@H]2CN1C[C@@H](O)[C@H](Cc1ccccc1)NC(=O)[C@H](CC(N)=O)NC(=O)c1cnc2ccccc2c1
[28]
  CC50: > 10000 nM
[3]
  Ki: 0.9 nM
CEM-SS
  EC50: 2 nM

## Cc1ccc(CCC(O)Cc2ccccc2C(=O)N(CCO)C(C)(C)c2ccccc2)c(C(=O)N(CCO)C(C)(C)C)c1 (configuration not stated)
[1]
  Ki: 150 nM
[2]
  EC50: 4900 nM

## CC(C)(C)NC(=O)c1ccccc1SCC(O)Cc1ccccc1C(=O)N(CCO)C(C)(C)C (configuration not stated)
[1]
  Ki: 34000 nM

## CCC1(N(CCO)C(=O)c2ccccc2CCC(O)Cc2ccc(C)cc2C(=O)N(CCO)C(C)(C)c2ccc(OCCN3CCOCC3)cc2)CCCC1 (configuration not stated)
[1]
  Ki: 9 nM
[2]
  EC50: 840 nM

## CC(C)(c1ccccc1)N(CCO)C(=O)c1ccccc1CCC(O)Cc1ccccc1C(=O)N(CCO)C(C)(C)c1ccccc1 (configuration not stated)
[34]
  CC50: 122000 nM
[1]
  Ki: 21 nM
[2]
  EC50: 2200 nM

## CCCC(CC)(CC)N(CCO)C(=O)c1cc(C)ccc1CC(O)CCc1ccccc1C(=O)N(CCO)C1(CC)CCCC1 (configuration not stated)
[1]
  Ki: 6 nM
[2]
  EC50: 1370 nM

## CCC1(N(CCO)C(=O)c2ccccc2CCC(O)Cc2ccc(C)cc2C(=O)N(CCC(O)CO)C(C)(C)c2ccccc2)CCCC1 (configuration not stated)
[5]
  Cmax: 111000 ng/mL
[6]
  Cmax: 840 ng/mL
[20]
  bioavailability: 2%
[1]
  Ki: 10 nM
[10]
  half-life: 1.3 h
[2]
  EC50: 860 nM

## CCCC(CC)(CC)N(CCO)C(=O)c1ccccc1CC(O)CCc1ccccc1C(=O)N(CCO)C(C)(C)C (configuration not stated)
[1]
  Ki: 110 nM
[2]
  EC50: 3700 nM

## CC(C)(C)N(CCO)C(=O)c1ccccc1CCC(O)Cc1ccccc1C(=O)N(CCO)[C@@]12CCCC[C@@H]1CCC2 (relative stereo)
[1]
  Ki: 64 nM
[2]
  EC50: 7600 nM
